Assay results: publication PMC3966479 (Science (New York, N.Y.), 2013)

Legend:
THP1 macrophages = experiment: In vitro phagocytosis of opsonized nanobeads by THP1 macrophages; assay type: cell-based, human; details: THP1, DMSO solvent
Procedure, shortened: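 Fluorescent 100-nm streptavidin-coated polystyrene beads, opsonized with antistreptavidin antibody, with or without attached hCD47, given to THP1 cells in vitro. Phagocytosis scored at 45 min. Cultures fixed without permeabilization, and non-ingested beads immunostained with a secondary antibody against the antistreptavidin opsonin. Data as means ± SEM.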

macrophages / phagocytes = experiment: Circulation of nanobeads in NSG mice; assay type: in vivo, mouse (NSG); details: opsonized nanobeads, i.v.
[1] = Organ localization of nanobeads by whole-body NIRF imaging; assay type: in vivo, mouse (NSG); details: NIRF beads

Molecule: Cc1ccc2c(c1)C(=O)C1(O)CCN(c3ccccc3)C1=N2 (stereo not shown) [blebbistatin]
- inhibition of uptake by 50 µM compound (THP1 macrophages; 50 µM, inhibition of myosin-IIA): inhibited

Molecule: O=S(=O)(O)c1ccc2cc(N=Nc3cc(S(=O)(=O)O)c4cccnc4c3O)ccc2c1 [NSC-87877]
- reversal of hCD47 inhibition of uptake (THP1 macrophages; SHP1 inhibition, hCD47 beads): blocks the inhibition of uptake by hCD47

B1: mCD47: recombinant mouse CD47 (protein, UniProt Q61735 19-303, looked up)
Leukocyte surface antigen CD47: QLLFSNVNSIEFTSCNETVVIPCIVRNVEAQSTEEMFVKWKLNKSYIFIYDGNKNSTTTDQNFTSAKISVSDLINGIASLKMDKRDAMVGNYTCEVTELSREGKTVIELKNRTVSWFSPNEKILIVIFPILAILLFWGKFGILTLKYKSSHTNKRIILLLVAGLVLTVIVVVGAILLIPGEKPVKNASGLGLIVISTGILILLQYNVFMTAFGMTSFTIAILITQVLGYVLALVGLCLCIMACEPVHGPLLISGLGIIALAELLGLVYMKFVASNQRTIQPPRNR
- effect on circulation / clearance of nanobeads (macrophages / phagocytes): enhanced persistence in circulation
- splenic / organ localization of nanobeads [1]: moderate but suppressed splenic localization
